# Assays:
# Mus musculus [1] = organism: Mus musculus; assay: Inhibition of estrone-stimulated uterine growth in mice at 10 ug
# [2] = target: T1, Estrogen receptor (Mus musculus) (UniProt O08537+P19785); assay: Anti-uterotrophic effect in mice as uterus dry weight(mg) compared to body weight(g) at 500 ug/day dose; type: functional, tissue-based
# Outline: (§1)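 Mice aged 20 days at start, dosed sc once daily for 3 days (0.1 mL injections, arachis oil vehicle); vehicle-only control group. Killed 24 h after last dose; body weight recorded; uteri fixed in Bouin's solution 12 h, trimmed of connective tissue, washed with saturated alcoholic LiCl, dried 100 °C for 24 h, then weighed.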
# [3] = target: T1, Estrogen receptor (Mus musculus); assay: Uterotrophic effect in mice as uterus dry weight(mg) compared to body weight(g) at 250 ug/day dose; type: functional, tissue-based
# Outline: as §1
# [4] = target: T1, Estrogen receptor (Mus musculus); assay: Uterotrophic effect in mice as uterus dry weight(mg) compared to body weight(g) at 10 ug/day dose; type: functional, tissue-based
# Outline: as §1
# [5] = target: T1, Estrogen receptor (Mus musculus); assay: Anti-uterotrophic effect in mice as uterus dry weight(mg) compared to body weight(g) at 100 ug/day dose; type: functional, tissue-based
# Outline: as §1
# [6] = target: T2, Estrogen receptor (Bos taurus) (UniProt Q9XSB5+P49884); assay: Ratio of association constants for estradiol and compound in estrogen receptor binding assay; type: protein assay
# [7] = target: T1, Estrogen receptor (Mus musculus); assay: Uterotrophic effect in mice as uterus dry weight(mg) compared to body weight(g) at 2 ug/day dose; type: functional, tissue-based
# Outline: as §1
# Mus musculus [8] = organism: Mus musculus; assay: Inhibition of estrone-stimulated uterine growth in mice at 25 ug
# [9] = target: T2, Estrogen receptor (Bos taurus); assay: Association constant for Estrogen receptor; type: protein assay
# [10] = target: T2, Estrogen receptor (Bos taurus); assay: Relative binding affinity for Estrogen receptor compared to 17-beta-estradiol; type: protein assay
# [11] = target: T1, Estrogen receptor (Mus musculus); assay: Uterotrophic effect in mice as uterus dry weight(mg) compared to body weight(g) at 50 ug/day dose; type: functional, tissue-based
# Outline: as §1
# [12] = target: T1, Estrogen receptor (Mus musculus); assay: Anti-uterotrophic effect in mice as uterus dry weight(mg) compared to body weight(g) at 10 ug/day dose; type: functional, tissue-based
# Outline: as §1
# [13] = target: T1, Estrogen receptor (Mus musculus); assay: Anti-uterotrophic effect in mice as uterus dry weight(mg) compared to body weight(g) at 25 ug/day dose; type: functional, tissue-based
# Outline: as §1
# [14] = target: T1, Estrogen receptor (Mus musculus); assay: Anti-uterotrophic effect in mice as uterus dry weight(mg) compared to body weight(g) at 0 ug/day dose; type: functional, tissue-based
# Outline: as §1
# [15] = target: T1, Estrogen receptor (Mus musculus); assay: Uterotrophic effect in mice as uterus dry weight(mg) compared to body weight(g) at 0 ug/day dose; type: functional, tissue-based
# Outline: as §1
# [16] = target: T1, Estrogen receptor (Mus musculus); assay: Anti-uterotrophic effect in mice as uterus dry weight(mg) compared to body weight(g) at 250 ug/day dose; type: functional, tissue-based
# Outline: as §1
# [17] = target: T1, Estrogen receptor (Mus musculus); assay: Uterotrophic effect in mice as uterus dry weight(mg) compared to body weight(g) at 500 ug/day dose; type: functional, tissue-based
# Outline: as §1
# [18] = target: T1, Estrogen receptor (Mus musculus); assay: Anti-uterotrophic effect in mice as uterus dry weight(mg) compared to body weight(g) at 2 ug/day dose; type: functional, tissue-based
# Outline: as §1
# [19] = target: T1, Estrogen receptor (Mus musculus); assay: Uterotrophic effect in mice as uterus dry weight(mg) compared to body weight(g) at 20 ug/day dose; type: functional, tissue-based
# Outline: as §1
# [20] = target: T1, Estrogen receptor (Mus musculus); assay: Uterotrophic effect in mice as uterus dry weight(mg) compared to body weight(g) at 100 ug/day dose; type: functional, tissue-based
# Outline: as §1
# [21] = target: T1, Estrogen receptor (Mus musculus); assay: Uterotrophic effect in mice as uterus dry weight(mg) compared to body weight(g) at 4 ug/day dose; type: functional, tissue-based
# Outline: as §1
# Mus musculus [22] = organism: Mus musculus; assay: Inhibition of estrone-stimulated uterine growth in mice at 2 ug
# Mus musculus [23] = organism: Mus musculus; assay: Inhibition of estrone-stimulated uterine growth in mice at 250 ug
# Mus musculus [24] = organism: Mus musculus; assay: Inhibition of estrone-stimulated uterine growth in mice at 1000 ug
# Mus musculus [25] = organism: Mus musculus; assay: Inhibition of estrone-stimulated uterine growth in mice at 100 ug
# [26] = target: T1, Estrogen receptor (Mus musculus); assay: Anti-uterotrophic effect in mice as uterus dry weight(mg) compared to body weight(g) at 5 ug/day dose; type: functional, tissue-based
# Outline: as §1
# [27] = target: T1, Estrogen receptor (Mus musculus); assay: Uterotrophic effect in mice as uterus dry weight(mg) compared to body weight(g) at 8 ug/day dose; type: functional, tissue-based
# Outline: as §1
# [28] = target: T1, Estrogen receptor (Mus musculus); assay: Anti-uterotrophic effect in mice as uterus dry weight(mg) compared to body weight(g) at 1000 ug/day dose; type: functional, tissue-based
# Outline: as §1
# [29] = target: T1, Estrogen receptor (Mus musculus); assay: Uterotrophic effect in mice as uterus dry weight(mg) compared to body weight(g) at 1000 ug/day dose; type: functional, tissue-based
# Outline: as §1
# [30] = target: T1, Estrogen receptor (Mus musculus); assay: Uterotrophic effect in mice as uterus dry weight(mg) compared to body weight(g) at 24 ug/day dose; type: functional, tissue-based
# Outline: as §1
# [31] = target: T1, Estrogen receptor (Mus musculus); assay: Uterotrophic effect in mice as uterus dry weight(mg) compared to body weight(g) at 80 ug/day dose; type: functional, tissue-based
# Outline: as §1
# Mus musculus [32] = organism: Mus musculus; assay: Inhibition of estrone-stimulated uterine growth in mice at 5 ug
# Mus musculus [33] = organism: Mus musculus; assay: Inhibition of estrone-stimulated uterine growth in mice at 500 ug
# Mus musculus [34] = organism: Mus musculus; assay: Inhibition of estrone-stimulated uterine growth in mice at 5 ug; remark: listed apart in the source
# [35] = target: T1, Estrogen receptor (Mus musculus); assay: Uterotrophic effect in mice as uterus dry weight(mg) compared to body weight(g) at 25 ug/day dose; type: functional, tissue-based
# Outline: as §1
# [36] = target: T1, Estrogen receptor (Mus musculus); assay: Uterotrophic effect in mice as uterus dry weight(mg) compared to body weight(g) at 5 ug/day dose; type: functional, tissue-based
# Outline: as §1
# [37] = target: T1, Estrogen receptor (Mus musculus); assay: Uterotrophic effect in mice as uterus dry weight(mg) compared to body weight(g) at 2.5 ug/day dose; type: functional, tissue-based
# Outline: as §1
# Mus musculus [38] = organism: Mus musculus; assay: Inhibition of estrone-stimulated uterine growth in mice at 2.5 ug
# [39] = target: T1, Estrogen receptor (Mus musculus); assay: Anti-uterotrophic effect in mice as uterus dry weight(mg) compared to body weight(g) at 2.5 ug/day dose; type: functional, tissue-based
# Outline: as §1
# [40] = target: T1, Estrogen receptor (Mus musculus); assay: Uterotrophic effect in mice as uterus dry weight(mg) compared to body weight(g) at 240 ug/day dose; type: functional, tissue-based
# Outline: as §1
# T1 sequence (O08537 whole entry, looked up): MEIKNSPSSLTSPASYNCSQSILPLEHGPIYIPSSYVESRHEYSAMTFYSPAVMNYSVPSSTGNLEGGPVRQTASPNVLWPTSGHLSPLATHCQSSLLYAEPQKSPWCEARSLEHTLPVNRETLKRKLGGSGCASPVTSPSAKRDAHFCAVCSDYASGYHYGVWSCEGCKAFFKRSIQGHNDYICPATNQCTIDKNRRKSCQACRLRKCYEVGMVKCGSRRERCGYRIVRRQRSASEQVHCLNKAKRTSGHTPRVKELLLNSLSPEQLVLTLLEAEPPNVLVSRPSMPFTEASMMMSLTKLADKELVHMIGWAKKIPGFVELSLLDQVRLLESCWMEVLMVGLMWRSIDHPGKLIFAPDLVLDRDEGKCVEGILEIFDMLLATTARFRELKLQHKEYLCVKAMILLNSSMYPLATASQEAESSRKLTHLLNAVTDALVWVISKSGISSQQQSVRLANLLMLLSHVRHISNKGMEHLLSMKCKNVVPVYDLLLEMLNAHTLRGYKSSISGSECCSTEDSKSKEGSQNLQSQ
# T1 sequence (P19785 whole entry, looked up): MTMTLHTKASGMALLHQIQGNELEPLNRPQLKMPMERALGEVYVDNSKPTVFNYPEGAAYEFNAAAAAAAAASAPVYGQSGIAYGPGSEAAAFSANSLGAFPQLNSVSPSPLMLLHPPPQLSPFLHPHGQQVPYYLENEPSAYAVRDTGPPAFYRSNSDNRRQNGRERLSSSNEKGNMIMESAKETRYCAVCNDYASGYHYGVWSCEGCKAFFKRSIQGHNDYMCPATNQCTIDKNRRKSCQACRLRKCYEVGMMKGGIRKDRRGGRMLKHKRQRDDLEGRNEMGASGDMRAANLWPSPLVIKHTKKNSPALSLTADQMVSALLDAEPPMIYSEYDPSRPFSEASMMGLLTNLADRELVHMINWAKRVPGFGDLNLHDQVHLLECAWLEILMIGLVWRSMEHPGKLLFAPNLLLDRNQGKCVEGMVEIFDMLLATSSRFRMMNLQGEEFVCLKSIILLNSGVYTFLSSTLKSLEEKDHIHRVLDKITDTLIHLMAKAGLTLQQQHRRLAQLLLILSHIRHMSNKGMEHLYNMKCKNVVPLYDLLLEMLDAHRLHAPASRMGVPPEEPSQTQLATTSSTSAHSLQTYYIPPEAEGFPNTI
Compound,Inhibition (Mus musculus [1]) [%],Effect [2],Effect [3],Effect [4],Effect [5],RAC [6],Inhibition (Mus musculus [8]) [%],Ka [9] [M⁻¹],RA [10],Effect [11],Effect [12],Effect [13],Effect [14],Effect [15],Effect [16],Effect [17],Effect [20],Inhibition (Mus musculus [25]) [%],Effect [26],Effect [27],also measured
CCC(C)(c1ccc(O)cc1)C(C)(CC)c1ccc(O)cc1 (stereo not drawn),10.4,42.2,50.1,34.7,38.2,0.0025,13.1,1.8e+07,0.0027,39.1,34.6,34,14,15.4,–,–,–,–,–,–,Effect [7]: 24.6
CCC(CC)(c1cccc(O)c1)C(CC)(CC)c1cccc(O)c1,23,–,–,–,–,0.0039,–,2.8e+07,0.0042,–,32.8,38,15.6,15.4,42.9,52.4,52.7,–,–,–,Effect [18]: 27.4; Effect [19]: 35.8; Effect [21]: 23.1; Inhibition (Mus musculus [22]): 47%
CC(C)(c1ccc(O)cc1)C(C)(C)c1ccc(O)cc1,–,–,13.3,–,19.4,0.01,45.4,7.3e+07,0.011,–,–,28,11.2,9.2,19.3,–,–,73.5,37.3,10.6,Inhibition (Mus musculus [23]): 73.5%; Inhibition (Mus musculus [24]): 57.3%; Effect [28]: 24.4; Effect [29]: 14.3; Effect [30]: 15.7; Effect [31]: 15.8; Inhibition (Mus musculus [32]): 15.4%
CC(C)(c1ccc(F)c(O)c1)C(C)(C)c1ccc(F)c(O)c1,–,25.2,–,–,27.3,0.0029,20.9,2.1e+07,0.0031,–,–,35.2,15.7,15.4,–,21.4,16.7,53.1,36.1,–,Inhibition (Mus musculus [33]): 61.5%; Inhibition (Mus musculus [34]): 17.2%; Effect [19]: 16.7; Effect [21]: 17.8
CC(C)(c1cccc(O)c1)C(C)(C)c1cccc(O)c1,–,–,14.6,–,20.4,0.0093,43.2,6.7e+07,0.01,–,–,28.7,11.2,9.2,19.4,–,–,70.3,33.9,9.8,Inhibition (Mus musculus [34]): 26.5%; Inhibition (Mus musculus [23]): 73.6%; Inhibition (Mus musculus [24]): 60.5%; Effect [28]: 23.4; Effect [29]: 13.4; Effect [30]: 15.7; Effect [31]: 15.4
CC(C)(c1cc(O)cc(O)c1)C(C)(C)c1cc(O)cc(O)c1,11.7,38.9,–,–,40.4,4e-05,–,290000,4.3e-05,–,30.6,–,11.3,9.6,–,14.3,8.5,–,–,–,Effect [35]: 9.4; Effect [36]: 9
CC(=O)Oc1ccc(C(C)(C)C(C)(C)c2ccc(OC(C)=O)c(OC(C)=O)c2)cc1OC(C)=O,13.3,–,14.2,13.8,41.6,0.00021,13.5,1.5e+06,0.00023,13.6,37.8,37.8,12.6,11.4,–,–,–,0.3,–,–,Effect [37]: 13.8; Inhibition (Mus musculus [38]): 18.3%; Effect [39]: 36.4
CCC(c1cccc(O)c1)C(CC)c1cccc(O)c1 (stereo not drawn),–,–,–,–,–,0.048,–,3.5e+08,0.052,–,–,–,–,–,–,–,–,–,–,–,–
CC(=O)Oc1cc(OC(C)=O)cc(C(C)(C)C(C)(C)c2cc(OC(C)=O)cc(OC(C)=O)c2)c1,14.4,–,11.3,12.1,41.3,6.6e-05,9.1,480000,7.1e-05,14.1,37.5,39,12.6,11.4,–,–,–,1.6,–,–,Effect [37]: 11.1; Inhibition (Mus musculus [38]): 8.9%; Effect [39]: 39.1
CCC(CC)(c1ccc(O)cc1)C(CC)(CC)c1ccc(O)cc1,10.3,–,–,–,–,0.0046,2.2,4.8e+07,0.005,–,34.6,36.4,14,9.2,43.2,–,–,–,–,15.3,Effect [18]: 31.3; Effect [40]: 43.7; Inhibition (Mus musculus [22]): 24.6%; Effect [30]: 23.6; Effect [31]: 31.9

# Source: ChEMBL document CHEMBL1121485, “Antiestrogens. Synthesis and evaluation of mammary tumor inhibiting activity of 1,1,2,2-tetraalkyl-1,2 -diphenylethanes” (1980)
